Measurements taken from ChEMBL document CHEMBL1140948, “Malaria-infected mice are cured by a single oral dose of new dimeric trioxane sulfones which are also selectively and powerfully cytotoxic to cancer cells” (J Med Chem, 2009).
pIC50: −log10 of the molar value.

How the values were obtained:
Plasmodium berghei [1] = assay: Antiplasmodial activity as survival in Plasmodium berghei ANKA infected BALB/c mice (Mus musculus) after single 13 mg/kg peroral dose; assay type: functional; settings: route oral
[2] = Partition coefficient, log P of the compound; assay type: physicochemical; settings: octanol/water
Mus musculus [3] = assay: Toxicity in Plasmodium berghei ANKA infected perorally dosed BALB/c mice (Mus musculus) assessed as induction of behavioral changes administered as single dose; assay type: organism-based; settings: in vivo, po
Summary of the method: (§1)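 Male 5-week-old mice of about 22 g, infected i.p. on day 0 with 2 × 10^7 P. berghei ANKA-parasitized erythrocytes. At 24 h they received one oral dose in 7:3 Tween 80:ethanol diluted with water, 5 mice per group. Animals were watched to day 30 for overt toxicity and behavioral change.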

HeLa = assay: Cytotoxicity against human HeLa cells after 72 hrs by SRB assay; assay type: functional, cell-based
Summary of the method: (§2)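 Then 72 hr with a range of compound concentrations. Fixed overnight at 4 °C in 10% TCA, stained 30 min with 0.057% w/v sulforhodamine B in 1% acetic acid, dye solubilised in 10 mM Tris base, read at 510 nm.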

U-937 = assay: Cytotoxicity against human U937 cells after 72 hrs by MTS assay; assay type: functional, cell-based; settings: U-937, 72 h
Summary of the method: (§3)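 Exposed to a range of compound concentrations for 72 hr. Viability by MTS/PMS, absorbance at 490 nm. IC50 from logistic dose-response fits, mean of at least three experiments ± SEM.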

Mus musculus [4] = assay: Toxicity in Plasmodium berghei ANKA infected BALB/c mice (Mus musculus) assessed as induction of adverse effects at 144 mg/kg, perorally administered as single dose; assay type: organism-based; parameters: dose 144 mg/kg, route oral; settings: in vivo, po; summary of the method: as §1
SK-MEL-5 = assay: Cytotoxicity against human SK-MEL-5 cells after 72 hrs by SRB assay; assay type: functional, cell-based; settings: SK-MEL-5, 72 h; summary of the method: as §2
UACC-62 = assay: Cytotoxicity against human UACC62 cells after 72 hrs by SRB assay; assay type: functional, cell-based; settings: UACC-62, 72 h; summary of the method: as §2
[5] = Cytotoxicity against human Hs888Lu cells after 72 hrs by SRB assay; assay type: cell-based
Summary of the method: (§4)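 Non-cancerous immortalized fibroblasts grown in DMEM with 10% FBS and 1% pen/strep at 37 °C, 5% CO2, allowed ≥5 h to attach. Dosed over a concentration range for 72 hr. IC50 by logistic curve fitting, at least three experiments ± SEM.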

HL-60 = assay: Cytotoxicity against human HL60 cells after 72 hrs by MTS assay; assay type: functional, cell-based; settings: HL-60, 72 h; summary of the method: as §3
MEF = assay: Cytotoxicity against mouse wild type MEF cells after 72 hrs by SRB assay; assay type: cell-based
Summary of the method: as §4, with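 “hr. Biomass by SRB: TCA fixation overnight at 4 °C, 0.057% SRB stain for 30 min, Tris solubilisation, A510.” for “hr.”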

Plasmodium berghei [6] = assay: Antiplasmodial activity as survival in Plasmodium berghei ANKA infected BALB/c mice (Mus musculus) at 30 mg/kg peroral dose; assay type: functional; settings: route oral
Plasmodium berghei [7] = assay: Antiplasmodial activity as reduced parasitaemia in Plasmodium berghei ANKA infected BALB/c mice (Mus musculus) at 30 mg/kg peroral dose; assay type: functional; parameters: scale not given: the % may be the effect or the level left; settings: route oral

With `Cl.OC(c1cc(C(F)(F)F)nc2c(C(F)(F)F)cccc12)C1CCCCN1` (configuration not stated) [MEFLOQUINE HYDROCHLORIDE] the Survival (Plasmodium berghei [1]) was 11 days.

Molecule `C[C@H]1[C@@H](CC(C[C@H]2O[C@@H]3C[C@]4(C)CC[C@H]5[C@H](C)CC[C@@H]([C@H]2C)[C@@]35OO4)CS(=O)(=O)Cc2ccc(F)cc2)O[C@@H]2C[C@]3(C)CC[C@H]4[C@H](C)CC[C@@H]1[C@@]24OO3` has a logP ([2]; read-out: logP) of 7.8.

Work on `C[C@H]1[C@@H](CC(C[C@H]2O[C@@H]3C[C@]4(C)CC[C@H]5[C@H](C)CC[C@@H]([C@H]2C)[C@@]35OO4)CS(=O)(=O)CCCCCCO)O[C@@H]2C[C@]3(C)CC[C@H]4[C@H](C)CC[C@@H]1[C@@]24OO3` yielded a logP [2] of 9.5.

Molecule `CCN(CC)C(=O)OCc1ccc(S(=O)(=O)CC(C[C@H]2O[C@@H]3C[C@]4(C)CC[C@H]5[C@H](C)CC[C@@H]([C@H]2C)[C@@]35OO4)C[C@H]2O[C@@H]3C[C@]4(C)CC[C@H]5[C@H](C)CC[C@@H]([C@H]2C)[C@@]35OO4)cc1` has a logP ([2]; read-out: logP) of 8.3.

For `C[C@H]1[C@@H](CC(C[C@H]2O[C@@H]3C[C@]4(C)CC[C@H]5[C@H](C)CC[C@@H]([C@H]2C)[C@@]35OO4)CS(=O)(=O)c2ccc(COC(=O)N(C)C)cc2)O[C@@H]2C[C@]3(C)CC[C@H]4[C@H](C)CC[C@@H]1[C@@]24OO3`, the Activity (Mus musculus [3]) was “Non-toxic”, the pIC50 (HeLa) was 6.96 and the pIC50 (U-937) was 6.55. For the same molecule, the Activity (Mus musculus [4]) was “Non-toxic”, the pIC50 (SK-MEL-5) was 7.22 and the pIC50 (UACC-62) was 7.40. For the same molecule, the pIC50 [5] was under 4.30, the logP ([2]; read-out: logP) was 7.6 and the pIC50 (HL-60) was 7.22. The pIC50 (MEF) was under 4.30.

In the case of `C[C@H]1[C@H](OC(=O)CCC(=O)[O-])O[C@@H]2O[C@@]3(C)CC[C@H]4[C@H](C)CC[C@@H]1[C@@]24OO3.[Na+]` [SODIUM ARESUNATE], the Survival (Plasmodium berghei [6]) was 7.6 days.

For `COc1cccc2c1C(=O)c1c(O)c3c(c(O)c1C2=O)C[C@@](O)(C(=O)CO)C[C@@H]3O[C@H]1C[C@H](N)[C@H](O)[C@H](C)O1` [DOXORUBICIN], the pIC50 (MEF) was 5.47.

For `CC(C)(N)CNC(=O)C[C@H]1CC[C@]2(CC1)OO[C@]1(O2)C2CC3CC(C2)CC1C3` [OZ277], the Activity (Plasmodium berghei [7]) was 99.95% and the Survival (Plasmodium berghei [6]) was 10.7 days.

For `CCOP(=O)(OCC)OCc1ccc(S(=O)(=O)CC(C[C@H]2O[C@@H]3C[C@]4(C)CC[C@H]5[C@H](C)CC[C@@H]([C@H]2C)[C@@]35OO4)C[C@H]2O[C@@H]3C[C@]4(C)CC[C@H]5[C@H](C)CC[C@@H]([C@H]2C)[C@@]35OO4)cc1`, the logP ([2]; read-out: logP) was 8.8.

With `C[C@H]1[C@@H](CC(C[C@H]2O[C@@H]3C[C@]4(C)CC[C@H]5[C@H](C)CC[C@@H]([C@H]2C)[C@@]35OO4)CS(=O)(=O)c2ccc(CO)cc2)O[C@@H]2C[C@]3(C)CC[C@H]4[C@H](C)CC[C@@H]1[C@@]24OO3` the pIC50 (HeLa) was 5.96, the pIC50 (U-937) was 6.55 and the pIC50 (SK-MEL-5) was 6.85. It also gave a pIC50 (UACC-62) of 7.52, a pIC50 [5] of under 4.30 and a logP ([2]; read-out: logP) of 7. For the same molecule, the pIC50 (HL-60) was 6.89 and the pIC50 (MEF) was under 4.30.
